Activity calls are given as the source filed them.
Columns and labels:
[1] = Volume of distribution at steady state in Sprague-Dawley rat at 4 mg/kg, iv measured up to 48 hrs by LC-MS/MS analysis; settings: in vivo
in vivo = settings: Sprague-Dawley, rat, iv, 4 mg/kg
[2] = Toxicity in BALB/c athymic nude mouse xenografted with human HCT-116 cells assessed as reduction in body weight at 5 mg/kg, iv administered twice a week for 28 days; type: organism-based; settings: in vivo, 672 h, time 28 day
Outline: (§1)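 Male nude mice had 1 × 10^7 HCT-116 cells in serum-free RPMI 1640 implanted subcutaneously in the right flank. At ~300 mm³ (about day 10) they were randomized, n=3/group. Dosing was by tail vein twice weekly (D1/D4) for four weeks: 10 mg/kg in 8% ethanol/2% Tween 80/90% water, or 5 mg/kg in 10% sulfobutylether-β-cyclodextrin, 10 mmol/L citrate pH 3.5. Caliper volume (length × width²)/2 and body weight were measured twice weekly.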

[3] = Clearance in Sprague-Dawley rat at 4 mg/kg, iv measured up to 48 hrs by LC-MS/MS analysis; settings: in vivo
[4] = Cmax in Sprague-Dawley rat at 4 mg/kg, iv measured up to 48 hrs by LC-MS/MS analysis; type: ADME, organism-based; parameters: route intravenous, dose 4 mg/kg, time <=48; settings: in vivo
[5] = target: T1, Proteasome Macropain subunit MB1 (Homo sapiens) (UniProt P28074); test: (§2) Irreversible inhibition of human 20S proteasome beta5 subunit assessed as residual enzyme activity using Suc-LLVY-Glo as substrate preincubated for 2 hrs followed by compound washout and further incubated for 4 hrs followed by substrate addition and measured after 10 mins by bioluminescent assay relative to control
T1 sequence (whole entry): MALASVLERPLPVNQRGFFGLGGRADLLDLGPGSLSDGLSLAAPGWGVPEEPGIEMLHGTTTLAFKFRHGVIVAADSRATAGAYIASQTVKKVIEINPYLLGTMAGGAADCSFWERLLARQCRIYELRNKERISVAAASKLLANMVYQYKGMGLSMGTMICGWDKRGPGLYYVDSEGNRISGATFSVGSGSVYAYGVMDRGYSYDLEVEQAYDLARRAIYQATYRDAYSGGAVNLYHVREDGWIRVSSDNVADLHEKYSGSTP
Outline: (§3)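 Human 20S proteasome (8 μg/mL) was pre-incubated with inhibitor for 2 h at 25 °C. Samples were then washed five times in assay buffer on 100 kDa cut-off centrifugal filters (14,000 g, 5 min each) and recovered. After a further 4 h at 25 °C, Suc-LLVY-Glo was added and luminescence was read after 10 min. Unwashed samples held an extra 4 h served as the standard.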

HCT-116 [6] = test: Antitumour activity against human HCT-116 cells xenografted in BALB/c athymic nude mouse assessed as reduction in tumour growth at 5 mg/kg, iv administered twice a week for 28 days by caliper analysis; type: functional, organism-based; settings: time 28.0 day; outline: as §1
[7] = target: T1, Proteasome Macropain subunit MB1 (Homo sapiens); test: Covalent binding affinity to human 20S proteasome beta5 subunit assessed as compound-tryptic digest TTTLAFKFR peptide adduct formation at 10 uM incubated for 2 hrs measured after overnight incubation with trypsin by LC-MS/MS analysis
Outline: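 Purified human 20S proteasome (4 nM) was incubated with 10 μM inhibitor for 2 h at room temperature, then quenched and denatured with acetonitrile. Trypsin (1:50) digestion ran overnight at 37 °C, followed by C18 desalting. Nano-LC-MS/MS used a 0.1% formic acid water/acetonitrile gradient. Adducts were searched against UniProt at ±10 ppm precursor and ±0.02 Da fragment tolerance, allowing 2 missed cleavages.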

[8] = Half life in Sprague-Dawley rat at 4 mg/kg, iv measured up to 48 hrs by LC-MS/MS analysis; settings: in vivo
[9] = target: T1, Proteasome Macropain subunit MB1 (Homo sapiens); test: Inhibition of chymotrypsin-like activity of human 20S proteasome beta5 subunit at 50 uM using Suc-LLVY-Glo as substrate incubated for 2 hrs followed by substrate addition and measured for 10 mins by bioluminescent assay relative to control; settings: time 130.0 min
Outline: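 Human constitutive 20S proteasome (1 µg/mL) was incubated with compound for 2 h at 25 °C in 10 mM HEPES pH 7.6 with 1% DMSO final. Suc-LLVY-Glo substrate was then added, and luminescence was read over 10 min. Inhibition rate was calculated against the uninhibited signal.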

[10] = target: T2, Proteasome Macropain subunit MB1 (Homo sapiens, UniProt P28074); test: Inhibition of chymotrypsin-like activity of human 20S proteasome beta5 subunit using Suc-LLVY-Glo as substrate incubated for 2 hrs followed by substrate addition and measured for 10 mins by bioluminescent assay
T2 sequence (P28074 whole entry): T1 sequence (whole entry)
Outline: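 Human constitutive 20S proteasome (1 μg/mL) was combined with compound serially diluted in 10 mM HEPES pH 7.6, with final DMSO 1% (v/v). After 2 h at 25 °C, Suc-LLVY-Glo (CT-L), Z-LRR-Glo (T-L) or Z-nLPnLD-Glo (C-L) reagent was added. Luminescence was read over 10 min, and IC50 was taken from inhibition rates.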

BGC-823 = test: Cytotoxicity against human BGC-823 cells assessed as reduction in cell viability after 72 hrs by Cell Titer-Glo assay; type: functional, cell-based; settings: BGC-823, 72 h
Outline: (§4)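 Cells were cultured in their respective media with 10% FBS, seeded from log phase at 1000 cells/well, and given compound after 18–24 h. After 72 h, an equal volume of CellTiter-Glo reagent was added and luminescence was read at 37 °C. IC50 came from dose-response curve fits; values are mean ± SD of three independent experiments, each in biological triplicate.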

HCT-116 [11] = test: Cell cycle arrest in human HCT-116 cells assessed as accumulation at S phase at 1 uM after 24 hrs by propidium iodide staining based flow cytometric analysis (reference value: 50%); type: functional
HCT-116 [12] = test: Cytotoxicity against human HCT-116 cells assessed as reduction in cell viability after 72 hrs by Cell Titer-Glo assay; type: functional, cell-based; settings: HCT-116, 72 h; outline: as §4
A549 = test: Cytotoxicity against human A549 cells assessed as reduction in cell viability after 72 hrs by Cell Titer-Glo assay; type: functional, cell-based; settings: A549, 72 h; outline: as §4
[13] = Cytotoxicity against human PC3M1E8 cells assessed as reduction in cell viability after 72 hrs by Cell Titer-Glo assay; type: functional, cell-based; settings: PC3M1E8, 72 h; outline: as §4
A-375 = test: Cytotoxicity against human A-375 cells assessed as reduction in cell viability after 72 hrs by Cell Titer-Glo assay; type: functional, cell-based; settings: A-375, 72 h; outline: as §4
HeLa = test: Cytotoxicity against human HeLa cells assessed as reduction in cell viability after 72 hrs by Cell Titer-Glo assay; type: functional, cell-based; outline: as §4
HT-29 = test: Cytotoxicity against human HT-29 cells assessed as reduction in cell viability after 72 hrs by Cell Titer-Glo assay; type: functional, cell-based; settings: HT-29, 72 h; outline: as §4
HCT-116 [14] = test: Cell cycle arrest in human HCT-116 cells assessed as accumulation at G1 phase at 1 uM after 24 hrs by propidium iodide staining based flow cytometric analysis (reference value: 29%); type: functional
HEK293 = test: Cytotoxicity against human HEK293 cells assessed as reduction in cell viability after 72 hrs by Cell Titer-Glo assay; type: cell-based; settings: HEK293, 72 h; outline: as §4
HCT-116 [15] = test: Cell cycle arrest in human HCT-116 cells assessed as accumulation at G2/M phase at 1 uM after 24 hrs by propidium iodide staining based flow cytometric analysis (reference value: 21%); type: functional
[16] = target: T1, Proteasome Macropain subunit MB1 (Homo sapiens); test: as §2, with “Reversible” for “Irreversible”; outline: as §3

Row | SMILES | inhibition [9] | IC50 [10] | also measured
1 | CC(C)C[C@H](NC(=O)[C@H](CCc1ccccc1)NC(=O)CN1CCOCC1)C(=O)N[C@@H](Cc1ccccc1)C(=O)N[C@@H](CC(C)C)C(=O)[C@@]1(C)CO1 [CARFILZOMIB] | – | – | Vd at 48 h [1]: 0.3 L/kg; AUC(0-t) at 48 h (in vivo): 343 ng·h/mL; Activity [2]: Non-Toxic; clearance at 48 h [3]: 195 mL/min/kg; Cmax [4]: 27800 ng/mL; Activity [5]: 10%; Activity (HCT-116 [6]): Active; Activity [7]: Active; half-life at 48 h [8]: 17 min
2 | COc1ccc(C[C@H](NC(=O)OC(C)(C)C)C(=O)N[C@@H](Cc2ccc(Cl)cc2)C(=O)N[C@@H](CC(C)C)C(=O)c2ccco2)cc1 | > 50% | 50 µM | –
3 | COC[C@H](NC(=O)[C@H](Cc1ccccc1)NC(=O)OCc1ccccc1)C(=O)N[C@@H](CC(C)C)C(=O)c1ccco1 | > 50% | 4.16 µM | –
4 | COc1ccc(C[C@H](NC(=O)[C@H](Cc2ccccc2)NC(=O)c2ccccc2[N+](=O)[O-])C(=O)N[C@@H](CC(C)C)C(=O)c2ccco2)cc1 | > 50% | 7.26 µM | –
5 | CC(=O)N[C@@H](Cc1ccccc1)C(=O)N[C@@H](Cc1ccc(O)cc1)C(=O)N[C@@H](CC(C)C)C(=O)c1ccco1 | > 50% | 13.9 µM | –
6 | Cc1ccc(S(=O)(=O)N[C@@H](Cc2ccccc2)C(=O)N[C@@H](Cc2ccc(O)cc2)C(=O)N[C@@H](CC(C)C)C(=O)c2ccco2)cc1 | > 50% | 2.33 µM | –
7 | CC(C)C[C@H](NC(=O)[C@H](C)NC(=O)[C@H](Cc1ccccc1)NC(=O)OCc1ccccc1)C(=O)c1ccco1 | > 50% | > 50 µM | –
8 | COc1ccc(C[C@H](NC(=O)[C@H](Cc2ccccc2)NC(=O)c2ccccc2Br)C(=O)N[C@@H](CC(C)C)C(=O)c2ccco2)cc1 | > 50% | > 50 µM | –
9 | COc1ccc(C[C@H](NC(=O)[C@H](Cc2ccccc2)NC(=O)c2cnccn2)C(=O)N[C@@H](CC(C)C)C(=O)c2ccco2)cc1 | > 50% | > 50 µM | –
10 | Cc1ccc(S(=O)(=O)N[C@@H](CC(=O)NCC(C)(C)C)C(=O)N[C@@H](C)C(=O)N[C@@H](CC(C)C)C(=O)c2ccco2)cc1 | > 50% | 5.63 µM | –
11 | COc1ccc(C[C@H](NC(=O)OC(C)(C)C)C(=O)N[C@@H](C)C(=O)N[C@@H](CC(C)C)C(=O)c2ccco2)cc1 | > 50% | 12 µM | –
12 | COc1ccc(C[C@H](NC(=O)[C@H](Cc2ccccc2)NC(=O)c2ccccc2C)C(=O)N[C@@H](CC(C)C)C(=O)c2ccco2)cc1 | > 50% | 3.19 µM | –
13 | Cc1ccc(S(=O)(=O)N[C@@H](CC(=O)NCC(C)C)C(=O)N[C@@H](C)C(=O)N[C@@H](CC(C)C)C(=O)c2ccco2)cc1 | > 50% | 3.12 µM | –
14 | Cc1ccc(S(=O)(=O)N[C@@H](CC(=O)NCCC(C)C)C(=O)N[C@@H](C)C(=O)N[C@@H](CC(C)C)C(=O)c2ccco2)cc1 | > 50% | 6.3 µM | –
15 | COc1ccc(C[C@H](NS(=O)(=O)c2ccc(C)cc2)C(=O)N[C@@H](Cc2ccc(O)cc2)C(=O)N[C@@H](CC(C)C)C(=O)c2ccco2)cc1 | > 50% | 0.54 µM | IC50 (BGC-823): 8.37 µM; Activity (HCT-116 [11]): 25%; IC50 (HCT-116 [12]): 3.52 µM; IC50 (A549): 13.1 µM; IC50 [13]: 4.98 µM; IC50 (A-375): 3.87 µM; IC50 (HeLa): 6.35 µM; IC50 (HT-29): 5.4 µM; Activity (HCT-116 [14]): 24%; IC50 (HEK293): > 50 µM; Activity (HCT-116 [15]): 51%
16 | CC(C)C[C@H](NC(=O)[C@H](Cc1ccccc1)NC(=O)c1cnccn1)B(O)O | – | – | Activity [16]: 80%
17 | COc1ccc(C[C@H](NC(=O)c2cnccn2)C(=O)N[C@@H](Cc2ccc(O)cc2)C(=O)N[C@@H](CC(C)C)C(=O)c2ccco2)cc1 | > 50% | 8.25 µM | –
18 | COc1ccc(C[C@H](NC(=O)[C@H](Cc2ccccc2)NC(=O)c2ccccc2OC)C(=O)N[C@@H](CC(C)C)C(=O)c2ccco2)cc1 | > 50% | > 50 µM | –
19 | CC(C)C[C@H](NC(=O)[C@H](Cc1ccc(Cl)cc1)NC(=O)[C@H](Cc1ccccc1)NC(=O)OCc1ccccc1)C(=O)c1ccco1 | > 50% | > 50 µM | –
20 | CC(C)C[C@H](NC(=O)[C@H](Cc1ccc(O)cc1)NC(=O)[C@H](Cc1ccc(Cl)cc1)NC(=O)OC(C)(C)C)C(=O)c1ccco1 | > 50% | 7.26 µM | –
21 | COC[C@H](NC(=O)[C@H](CC(=O)NCC(C)C)NS(=O)(=O)c1ccc(C)cc1)C(=O)N[C@@H](CC(C)C)C(=O)c1ccco1 | > 50% | 0.68 µM | IC50 (BGC-823): 3.96 µM; Activity (HCT-116 [11]): 30%; IC50 (HCT-116 [12]): 1.67 µM; IC50 (A549): 17.6 µM; IC50 [13]: 3.73 µM; IC50 (A-375): 2.61 µM; IC50 (HeLa): 2.47 µM; IC50 (HT-29): 4.85 µM; Activity (HCT-116 [14]): 27%; IC50 (HEK293): > 50 µM; Activity (HCT-116 [15]): 43%
22 | CC(C)C[C@H](NC(=O)[C@H](C)NC(=O)[C@H](Cc1ccccc1)NC(=O)OC(C)(C)C)C(=O)c1ccco1 | > 50% | 45.6 µM | –
23 | COC[C@H](NC(=O)[C@H](Cc1ccc(OC)cc1)NC(=O)OC(C)(C)C)C(=O)N[C@@H](CC(C)C)C(=O)c1ccco1 | > 50% | 5.86 µM | –
24 | COC[C@H](NC(=O)[C@H](CC(=O)NCCC(C)C)NS(=O)(=O)c1ccc(C)cc1)C(=O)N[C@@H](CC(C)C)C(=O)c1ccco1 | > 50% | > 50 µM | –
25 | COC[C@H](NC(=O)[C@H](Cc1ccccc1)NC(=O)OC(C)(C)C)C(=O)N[C@@H](CC(C)C)C(=O)c1ccco1 | > 50% | 14.3 µM | –
26 | CC(C)C[C@H](NC(=O)[C@H](Cc1ccc(O)cc1)NC(=O)[C@H](Cc1ccc(O)cc1)NC(=O)c1ccc(CO)cc1)C(=O)c1ccco1 | > 50% | 4.56 µM | –

— ChEMBL document CHEMBL4680218, “Design and synthesis of tripeptidyl furylketones as selective inhibitors against the β5 subunit of human 20S proteasome” (Eur J Med Chem, 2020)
